From ChEMBL document CHEMBL4376812 (J Med Chem, 2019)

Tests used:
Cytochrome P450 3A4 [1] = biological target: T1, Cytochrome P450 3A4 (Homo sapiens, UniProt P08684); experiment: Inhibition of CYP3A4 (unknown origin); assay type: ADME
How it was run: (§1)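 Inhibition of CYP1A2, 2C9, 2C19, 2D6 and 3A4, read out as IC50. The highest concentration tested was 40 μM.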

[2] = Volume of distribution at steady state in cynomolgus monkey at 2 mg/kg, iv; assay type: ADME, organism-based, Macaca fascicularis; conditions: in vivo, read-out: Vdss
How it was run: (§2)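 Single intravenous dose in 80% PEG 400/20% water. V_ss was taken from the iv plasma PK profile.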

[3] = Clearance in dog at 2 mg/kg, iv; assay type: ADME, organism-based, Canis lupus familiaris; conditions: in vivo
How it was run: (§3)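 Dog and monkey iv PK: 2 mg/kg given by iv administration. Clearance (mL min⁻¹ kg⁻¹), Vss, T1/2 (h) and MRT (h) were derived.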

[4] = MRT in C57BL/6 mouse at 1 mg/kg, iv; assay type: ADME, organism-based; conditions: in vivo
How it was run: (§4)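 Mouse iv PK: 1 mg/kg given in 80% PEG 400/20% water. Clearance (mL min⁻¹ kg⁻¹) and MRT (h) were derived.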

[5] = Clearance in cynomolgus monkey at 2 mg/kg, iv; assay type: ADME, organism-based, Macaca fascicularis; conditions: in vivo; how it was run: as §3
[6] = Protein binding in human assessed as unbound fraction; assay type: ADME
[7] = Protein binding in cynomolgus monkey assessed as unbound fraction; assay type: ADME, Macaca fascicularis
[8] = Drug metabolism in C57BL/6 mouse assessed as N-dealkylation of compound by measuring primary amide metabolite formation in mouse plasma by deuterium kinetic isotope effect; assay type: ADME
How it was run: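 Circulating primary amide metabolite, formed by N-dealkylation of the deuteromethyl amide, was measured in the mouse, dog and monkey PK studies (10 mg/kg po; iv arms). The lower limit of detection was about 2 nM.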

[9] = Time during which drug concentration exceed invitro IC50 for TYK2 in mouse whole blood assessed as decrease in IFNalpha-induced STAT1 phosphorylation in C57BL/6 mouse at 7.5 mg/kg, po via gavage bid for 9 days with first dose given prior to first IL23 challenge and twice a day thereafter; assay type: ADME, organism-based; conditions: in vivo, 216 h
How it was run: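 Drug levels were measured in the animals of the IL-23 acanthosis study, dosed orally twice daily. The duration was the time, in hours, that levels stayed at or above the in vitro mouse whole blood IC50 for IFNα-induced pSTAT1.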

[10] = Volume of distribution at steady state in dog at 2 mg/kg, iv; assay type: ADME, organism-based, Canis lupus familiaris; conditions: in vivo, read-out: Vdss; how it was run: as §2
[11] = Oral bioavailability in C57BL/6 mouse at 10 mg/kg; assay type: ADME, organism-based; conditions: in vivo
How it was run: (§5)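 Oral PK: single dose of 10 mg/kg as a solution in ethanol/TPGS/PEG 300 (5:5:90) given to mouse, dog and monkey. Cmax (μM), AUC (μM × h) and bioavailability F (%) were derived, with F taken against the iv arm.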

[12] = Half life in dog at 2 mg/kg, iv; assay type: ADME, organism-based, Canis lupus familiaris; conditions: in vivo; how it was run: as §3
[13] = Protein binding in mouse assessed as unbound fraction; assay type: ADME
[14] = Metabolic stability in rabbit liver microsomes assessed as half life; assay type: ADME, Oryctolagus cuniculus, Microsome
How it was run: (§6)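 Liver microsomes from human, rat, mouse, dog, cynomolgus monkey and rabbit were incubated with compound. Stability is reported as half-life (T1/2, min). Values are means of at least three separate experiments.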

[15] = Half life in C57BL/6 mouse at 1 mg/kg, iv; assay type: ADME, organism-based; conditions: in vivo
How it was run: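 Mouse iv PK: 1 mg/kg in 80% PEG 400/20% water. Terminal half-life reported in hours.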

[16] = Metabolic stability in cynomolgus monkey liver microsomes assessed as half life; assay type: ADME, Macaca fascicularis, Microsome; how it was run: as §6
[17] = Metabolic stability in mouse liver microsomes assessed as compound remaining incubated for 10 mins; assay type: ADME, Microsome; conditions: read-out: Stability
How it was run: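 Mouse liver microsomal stability, reported as percent of parent remaining after a 10 min incubation. Values are means of at least three experiments unless otherwise noted.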

[18] = Volume of distribution at steady state in C57BL/6 mouse at 1 mg/kg, iv; assay type: ADME, organism-based; conditions: in vivo, read-out: Vdss; how it was run: as §2
Cytochrome P450 3A4 [19] = biological target: T1, Cytochrome P450 3A4; experiment: Induction of CYP3A4 (unknown origin) by PXR-transactivation assay; assay type: ADME
How it was run: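 CYP3A4 induction measured by PXR transactivation, read out as EC50. The highest concentration tested was 40 μM.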

[20] = Metabolic stability in mouse liver microsomes assessed as half life; assay type: ADME, Microsome; how it was run: as §6
[21] = Cmax in C57BL/6 mouse at 10 mg/kg, po; assay type: ADME, organism-based; design: dose 10 mg/kg, route oral; conditions: in vivo; how it was run: as §5
[22] = Oral bioavailability in cynomolgus monkey at 10 mg/kg; assay type: ADME, organism-based, Macaca fascicularis; conditions: in vivo; how it was run: as §5
[23] = Metabolic stability in dog liver microsomes assessed as half life; assay type: ADME, Canis lupus familiaris, Microsome; how it was run: as §6
Cytochrome P450 2C9 = Cytochrome P450 2C9 (Homo sapiens, UniProt P11712); experiment: Inhibition of CYP2C9 (unknown origin); assay type: ADME; how it was run: as §1
Cytochrome P450 1A2 = biological target: T2, Cytochrome P450 1A2 (Homo sapiens, UniProt P05177); experiment: Inhibition of CYP1A2 (unknown origin); assay type: ADME; how it was run: as §1
T2 sequence (P05177 whole entry): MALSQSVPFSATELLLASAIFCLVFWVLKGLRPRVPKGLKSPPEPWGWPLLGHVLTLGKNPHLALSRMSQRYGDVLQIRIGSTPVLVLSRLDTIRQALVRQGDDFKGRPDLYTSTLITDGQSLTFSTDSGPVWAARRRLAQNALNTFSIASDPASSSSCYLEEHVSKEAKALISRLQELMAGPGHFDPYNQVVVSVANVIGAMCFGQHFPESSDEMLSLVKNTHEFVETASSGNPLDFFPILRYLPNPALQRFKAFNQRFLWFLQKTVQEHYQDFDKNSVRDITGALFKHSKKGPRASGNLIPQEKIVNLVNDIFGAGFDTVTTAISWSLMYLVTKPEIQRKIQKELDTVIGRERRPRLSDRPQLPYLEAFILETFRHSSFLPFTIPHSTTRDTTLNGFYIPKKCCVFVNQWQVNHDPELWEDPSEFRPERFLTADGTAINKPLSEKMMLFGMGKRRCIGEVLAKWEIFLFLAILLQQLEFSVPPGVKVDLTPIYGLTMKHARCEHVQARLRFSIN

Cytochrome P450 2C19 = Cytochrome P450 2C19 (Homo sapiens, UniProt P33261); experiment: Inhibition of CYP2C19 (unknown origin); assay type: ADME; how it was run: as §1
[24] = Metabolic stability in human liver microsomes assessed as half life; assay type: ADME, Microsome; how it was run: as §6
Cytochrome P450 2D6 = Cytochrome P450 2D6 (Homo sapiens, UniProt P10635); experiment: Inhibition of CYP2D6 (unknown origin); assay type: ADME; how it was run: as §1
[25] = Clearance in C57BL/6 mouse at 1 mg/kg, iv; assay type: ADME, organism-based; conditions: in vivo; how it was run: as §4
Mus musculus [26] = experiment: Antiinflammatory activity in CD40-induced colitis model of SCID mouse assessed as inhibition of histological scores in intestine at 50 mg/kg, po administered twice daily relative to control; assay type: functional
How it was run: (§7)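 Colitis induced by anti-CD40 in SCID mice. Compound was given orally at 50 mg/kg twice daily. Read-outs were peak weight loss (IL-12 driven) and histological scores.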

[27] = Permeability coefficient, Kp across basolateral to apical side in human Caco2 cells; assay type: ADME, cell-based; conditions: Caco-2, read-out: permeability
How it was run: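 Caco-2 monolayer permeability measured in both directions, apical-to-basal and basal-to-apical, reported as Pc in nm/s. An efflux ratio was calculated from the two directions.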

Mus musculus [28] = experiment: Antiinflammatory activity in CD40-induced colitis model of SCID mouse assessed as inhibition of IL-2 driven body weight loss at 50 mg/kg, po administered twice daily relative to control; assay type: functional; conditions: in the assay text read “IL-12 driven” for “IL-2 driven”; how it was run: as §7
[29] = Cmax in dog at 10 mg/kg, po; assay type: ADME, organism-based, Canis lupus familiaris; design: dose 10 mg/kg, route oral; conditions: in vivo; how it was run: as §5

T1 sequence (P08684 whole entry): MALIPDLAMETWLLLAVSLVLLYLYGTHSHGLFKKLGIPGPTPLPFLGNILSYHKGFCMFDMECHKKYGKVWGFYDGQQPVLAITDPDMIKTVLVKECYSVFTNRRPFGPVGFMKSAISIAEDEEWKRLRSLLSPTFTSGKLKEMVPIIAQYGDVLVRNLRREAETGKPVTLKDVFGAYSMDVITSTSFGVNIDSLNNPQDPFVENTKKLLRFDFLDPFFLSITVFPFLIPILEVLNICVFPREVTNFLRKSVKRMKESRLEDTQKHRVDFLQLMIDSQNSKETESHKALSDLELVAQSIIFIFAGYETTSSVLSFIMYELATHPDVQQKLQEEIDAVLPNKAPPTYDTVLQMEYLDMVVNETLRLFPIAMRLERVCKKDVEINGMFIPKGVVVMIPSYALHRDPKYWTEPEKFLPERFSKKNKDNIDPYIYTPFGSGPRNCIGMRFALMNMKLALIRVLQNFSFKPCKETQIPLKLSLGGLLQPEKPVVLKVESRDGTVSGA
Sequence of Cytochrome P450 2D6 (P10635 whole entry): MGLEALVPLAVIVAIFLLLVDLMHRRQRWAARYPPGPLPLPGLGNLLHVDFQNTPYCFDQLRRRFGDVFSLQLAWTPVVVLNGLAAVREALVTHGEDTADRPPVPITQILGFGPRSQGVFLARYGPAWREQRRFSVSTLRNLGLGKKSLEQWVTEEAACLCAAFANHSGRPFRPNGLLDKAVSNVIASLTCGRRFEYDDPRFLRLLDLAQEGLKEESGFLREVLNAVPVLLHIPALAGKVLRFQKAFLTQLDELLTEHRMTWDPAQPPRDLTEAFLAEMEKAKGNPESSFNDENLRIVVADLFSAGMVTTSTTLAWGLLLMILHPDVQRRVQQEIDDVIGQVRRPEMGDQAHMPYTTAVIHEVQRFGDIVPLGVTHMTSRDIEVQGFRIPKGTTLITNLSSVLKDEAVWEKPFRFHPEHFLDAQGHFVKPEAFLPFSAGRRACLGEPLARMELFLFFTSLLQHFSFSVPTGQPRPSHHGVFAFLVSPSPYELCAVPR
Sequence of Cytochrome P450 2C19 (P33261 whole entry): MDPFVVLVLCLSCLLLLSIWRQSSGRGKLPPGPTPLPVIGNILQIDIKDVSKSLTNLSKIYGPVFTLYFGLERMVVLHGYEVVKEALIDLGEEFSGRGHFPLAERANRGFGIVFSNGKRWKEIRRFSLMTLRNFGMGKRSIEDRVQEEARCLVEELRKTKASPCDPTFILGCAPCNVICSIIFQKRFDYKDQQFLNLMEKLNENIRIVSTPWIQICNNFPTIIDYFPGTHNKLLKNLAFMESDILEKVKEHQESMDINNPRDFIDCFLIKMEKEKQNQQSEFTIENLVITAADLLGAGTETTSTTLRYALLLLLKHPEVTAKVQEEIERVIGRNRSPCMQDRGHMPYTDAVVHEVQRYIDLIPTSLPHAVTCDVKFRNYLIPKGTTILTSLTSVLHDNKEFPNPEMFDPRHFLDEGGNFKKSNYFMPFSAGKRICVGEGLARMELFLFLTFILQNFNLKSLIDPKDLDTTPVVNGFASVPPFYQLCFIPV
Sequence of Cytochrome P450 2C9 (P11712 whole entry): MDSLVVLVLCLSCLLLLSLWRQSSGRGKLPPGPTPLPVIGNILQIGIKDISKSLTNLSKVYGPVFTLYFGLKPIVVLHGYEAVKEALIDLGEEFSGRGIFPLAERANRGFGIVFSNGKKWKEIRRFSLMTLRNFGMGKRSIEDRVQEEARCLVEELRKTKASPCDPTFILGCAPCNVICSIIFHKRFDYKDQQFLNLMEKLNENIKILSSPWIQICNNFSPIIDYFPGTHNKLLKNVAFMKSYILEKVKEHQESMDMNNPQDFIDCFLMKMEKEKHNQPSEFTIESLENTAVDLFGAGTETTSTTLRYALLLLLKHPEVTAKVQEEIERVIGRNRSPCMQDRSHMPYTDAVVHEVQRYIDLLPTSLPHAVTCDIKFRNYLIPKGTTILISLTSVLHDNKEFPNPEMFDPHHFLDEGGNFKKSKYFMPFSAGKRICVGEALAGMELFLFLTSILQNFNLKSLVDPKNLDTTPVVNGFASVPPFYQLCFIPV

`[2H]C([2H])([2H])NC(=O)c1nnc(NC(=O)C2CC2)cc1Nc1cccc(-c2ncn(C)n2)c1OC` [DEUCRAVACITINIB] showed an IC50 (Cytochrome P450 3A4 [1]) greater than 40 µM, a Vd [2] of 2 L/kg and a clearance [3] of 6.8 mL/min/kg. It also gave an MRT [4] of 3.6 h, a clearance [5] of 4.8 mL/min/kg and a fraction unbound [6] of 0.13. The fraction unbound [7] was 0.12, the Drug metabolism [8] was less than 2 nM and the “T>IC50” value [9] was 19 h. For the same compound, the Vd [10] was 2.3 L/kg, the bioavailability [11] was 122% and the half-life [12] was 276 min. It also gave a fraction unbound [13] of 0.15, a half-life [14] greater than 120 min and a half-life [15] of 252 min. For the same compound, the half-life [16] was greater than 120 min, the remaining at 10 min [17] was 89% and the Vd [18] was 2.9 L/kg. It also gave an EC50 (Cytochrome P450 3A4 [19]) greater than 40 µM, a half-life [20] greater than 120 min and a Cmax [21] of 7.5 µM. For the same compound, the bioavailability [22] was 87%, the half-life [23] was greater than 120 min and the IC50 (Cytochrome P450 2C9) was greater than 40 µM. For the same compound, the IC50 (Cytochrome P450 1A2) was greater than 40 µM, the IC50 (Cytochrome P450 2C19) was greater than 40 µM and the half-life [24] was greater than 120 min. The IC50 (Cytochrome P450 2D6) was greater than 40 µM, the clearance [25] was 13.2 mL/min/kg and the inhibition in vivo at 50 mg/kg (Mus musculus [26]) was 70%. The Papp B→A [27] was 74 ×10⁻⁶ cm/s, the inhibition in vivo at 50 mg/kg (Mus musculus [28]) was 99% and the Cmax [29] was 6.9 µM.
